Published values collected from several papers.
Each line is one published result; the experiments were not run side by side. pEC50, pIC50: −log10 of the molar value.
Cell line: HCT-116
Effect on: cell growth or viability

SMILES | method | concentration | time | endpoint | value
Cc1nc(Nc2ccc3c(c2)CC(=O)N3)c2ccccc2n1 | MTT | – | – | pIC50 | 4.91
C=CC(=O)NC1CCN(c2ncc3ncnc(Nc4ccc(Oc5ccc6c(c5)ncn6C)c(C)c4)c3n2)CC1 | – | – | – | pEC50 | 5.59
C=CC(=O)c1cccnc1Nc1cccc(C(F)(F)F)c1 | CCK-8 | – | 72 h | GI50 | 34.9 µM
Cc1nc(Nc2ccc3c(c2)/C(=C/c2ccccc2C)C(=O)N3)c2ccccc2n1 | MTT | – | – | pIC50 | 5.03
COc1nc(NCc2cn(-c3ccc(C(=O)Nc4ccccc4)cc3)nn2)nc(OC)n1 | MTT | – | 72 h | pIC50 | 9.06
Cc1ccc(-c2cc(-c3ccc(N(C)C)cc3)c3c(=O)n(C)c(=O)n(C)c3n2)cc1 | MTT | – | 48 h | pIC50 | 4.92
COc1cc2ncnc(Nc3ccc4c(c3)/C(=C/c3ccccc3)C(=O)N4)c2cc1OC | MTT | – | – | pIC50 | 4.59
COc1ccc(-c2cc(-c3cc(OC)ccc3OC)c3c(=O)n(C)c(=O)n(C)c3n2)cc1 | MTT | – | 48 h | pIC50 | 4.95
Cc1nc(Nc2ccc3c(c2)/C(=C/c2ccccc2)C(=O)N3Cc2ccccc2)c2ccccc2n1 | MTT | – | – | pIC50 | 5.47
COc1ccc(-c2cc(-c3ccc(Br)cc3)c3c(=O)[nH]c(=O)[nH]c3n2)cc1 | MTT | – | 48 h | pIC50 | 5.10
COc1nc(NCc2cn(-c3ccc(C(=O)Nc4ccc(Cl)cc4)cc3)nn2)nc(OC)n1 | MTT | – | 72 h | pIC50 | 7.48
Cc1ccc(-c2cc(-c3ccc(Cl)cc3)c3c(=O)n(C)c(=O)n(C)c3n2)cc1 | MTT | – | 48 h | pIC50 | 5.23
COc1nc(NCc2cn(-c3ccc(C(=O)Nc4ccc(C)cc4)cc3)nn2)nc(OC)n1 | MTT | – | 72 h | pIC50 | 7.56
O=C(O)c1ccccc1Nc1cccc(C(F)(F)F)c1 | CCK-8 | – | 72 h | GI50 | > 40 µM
COc1cc2ncnc(N(C)c3ccc4c(c3)/C(=C/c3ccccc3)C(=O)N4C)c2cc1OC (mixture of isomers) | MTT | – | – | pIC50 | 5.16
COc1nc(NCc2cn(-c3ccc(C(=O)Nc4ccc(F)cc4)cc3)nn2)nc(OC)n1 | MTT | – | 72 h | pIC50 | 7.47
COc1ccc(-c2cc(-c3ccc(OC)cc3)c3c(=O)[nH]c(=O)[nH]c3n2)cc1 | MTT | – | 48 h | pIC50 | 5.18
C=CC(=O)c1cccnc1Nc1cc(C(F)(F)F)ccc1OC | CCK-8 | – | 72 h | GI50 | 12.3 µM
CC(=NNC(=O)COc1ccc2c(C)c(Cc3ccccc3)c(=O)oc2c1C)c1ccc(Br)cc1 | MTT | 100 µg/mL | – | viability | 33.6%
Cc1ccc(-c2cc(-c3c(Cl)cccc3Cl)c3c(=O)[nH]c(=O)[nH]c3n2)cc1 | MTT | – | 48 h | pIC50 | 4.55
COc1nc(NCc2cn(-c3ccc(NC(=O)c4ccccc4)cc3)nn2)nc(OC)n1 | MTT | – | 72 h | pIC50 | 7.22
Cc1nc(N(C)c2ccc3c(c2)/C(=C/c2ccccc2Cl)C(=O)N3C)c2ccccc2n1 | MTT | – | – | pIC50 | 5.39
COc1ccc(-c2cc(-c3c(OC)cccc3OC)c3c(=O)[nH]c(=O)[nH]c3n2)cc1 | MTT | – | 48 h | pIC50 | 4.54
COc1cccc2c1C(=O)c1c(O)c3c(c(O)c1C2=O)C[C@@](O)(C(=O)CO)C[C@@H]3O[C@H]1C[C@H](N)[C@H](O)[C@H](C)O1 | MTT | – | 72 h | pIC50 | 6.08
Cc1ccc(-c2cc(-c3ccc(N(C)C)cc3)c3c(=O)[nH]c(=O)[nH]c3n2)cc1 | MTT | – | 48 h | pIC50 | 5.12
COc1nc(NCc2cn(-c3ccc(NC(=O)c4ccc(Cl)cc4)cc3)nn2)nc(OC)n1 | MTT | – | 72 h | pIC50 | 7.47
